The source made the active and inactive calls. No cut-off for these calls is given here.
These compounds were tested against T1, Solute carrier family 2, facilitated glucose transporter member 1 (Homo sapiens) (UniProt P11166) (assay: Inhibitory activity against GLUT1). Conditions: not given.
T1 sequence (whole entry): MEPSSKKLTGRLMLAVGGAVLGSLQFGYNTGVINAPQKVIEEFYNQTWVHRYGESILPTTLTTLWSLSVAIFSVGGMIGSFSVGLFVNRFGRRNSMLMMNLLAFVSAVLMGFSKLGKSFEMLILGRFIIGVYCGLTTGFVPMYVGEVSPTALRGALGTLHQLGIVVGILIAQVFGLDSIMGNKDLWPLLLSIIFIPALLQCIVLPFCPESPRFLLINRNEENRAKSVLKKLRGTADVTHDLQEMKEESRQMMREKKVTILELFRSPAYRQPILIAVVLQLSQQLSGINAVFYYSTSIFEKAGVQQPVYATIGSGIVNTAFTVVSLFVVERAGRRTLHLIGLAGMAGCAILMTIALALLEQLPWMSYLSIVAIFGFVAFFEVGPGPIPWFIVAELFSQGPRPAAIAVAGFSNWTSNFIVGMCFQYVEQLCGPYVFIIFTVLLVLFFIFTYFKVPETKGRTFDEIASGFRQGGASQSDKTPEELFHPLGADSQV

Compound | inhibition
CCCCc1ccc(CCCCCO[C@H]2[C@H](O)[C@@H](CO)OC(O)[C@@H]2O)cc1 (stereo partly specified) | inactive
OC[C@H]1OC(O)[C@H](O)[C@@H](OCCCC(F)(F)C(F)(F)C(F)(F)C(F)(F)C(F)(F)C(F)(F)F)[C@@H]1O (stereo partly specified) | inactive
CCCCCCCCCCCCCCCCCCCCO[C@H]1[C@H](O)[C@@H](CO)OC(O)[C@@H]1O (stereo partly specified) | inactive
OC[C@H]1OC(O)[C@H](O)[C@@H](OCCCCCCCCc2ccccc2)[C@@H]1O (stereo partly specified) | inactive
COC(=O)CCCCCCC#CCCCCCCCO[C@H]1[C@H](O)[C@@H](CO)OC(O)[C@@H]1O (stereo partly specified) | inactive
CCCCCCCCCCCCO[C@H]1[C@H](O)[C@@H](CO)OC(O)[C@@H]1O (stereo partly specified) | inactive
CCCCCCCCCCCCCCO[C@H]1[C@H](O)[C@@H](CO)OC(O)[C@@H]1O (stereo partly specified) | inactive
C=CCCCCCCCCCCCCCO[C@H]1[C@H](O)[C@@H](CO)OC(O)[C@@H]1O (stereo partly specified) | inactive
OC[C@H]1OC(O)[C@H](O)[C@@H](OCCCCCCCC(F)(F)C(F)(F)C(F)(F)C(F)(F)C(F)(F)C(F)(F)F)[C@@H]1O (stereo partly specified) | inactive
OC[C@H]1OC(O)[C@H](O)[C@@H](OCCCCCc2ccccc2)[C@@H]1O (stereo partly specified) | inactive
CCCCCCCCCCCO[C@H]1[C@H](O)[C@@H](CO)OC(O)[C@@H]1O (stereo partly specified) | inactive
CCCCCCCCCCCCCCCCCCO[C@H]1[C@H](O)[C@@H](CO)OC(O)[C@@H]1O (stereo partly specified) | inactive
O=C(NCCCO[C@H]1[C@H](O)[C@@H](CO)OC(O)[C@@H]1O)C(F)(F)C(F)(F)C(F)(F)C(F)(F)C(F)(F)C(F)(F)F (stereo partly specified) | inactive
CCCCCCCC/C=C/CCCCCCO[C@H]1[C@H](O)[C@@H](CO)OC(O)[C@@H]1O (stereo partly specified) | inactive

Next, values leading:

inhibition | Compound
inactive | C=CCOCCCCCCCO[C@H]1[C@H](O)[C@@H](CO)OC(O)[C@@H]1O (stereo partly specified)
inactive | C=CCCCCCCCCCCO[C@H]1[C@H](O)[C@@H](CO)OC(O)[C@@H]1O (stereo partly specified)
inactive | CCCCCCCO[C@H]1[C@H](O)[C@@H](CO)OC(O)[C@@H]1O (stereo partly specified)
inactive | CCCCCCCCCO[C@H]1[C@H](O)[C@@H](CO)OC(O)[C@@H]1O (stereo partly specified)
inactive | CCCCCCCCO[C@H]1[C@H](O)[C@@H](CO)OC(O)[C@@H]1O (stereo partly specified)
inactive | C=CCOCCOCCO[C@H]1[C@H](O)[C@@H](CO)OC(O)[C@@H]1O (stereo partly specified)
inactive | C=CCCCCCCCCCO[C@H]1[C@H](O)[C@@H](CO)OC(O)[C@@H]1O (stereo partly specified)
inactive | C=CCOCCO[C@H]1[C@H](O)[C@@H](CO)OC(O)[C@@H]1O (stereo partly specified)
inactive | C=CCCCCCCCCO[C@H]1[C@H](O)[C@@H](CO)OC(O)[C@@H]1O (stereo partly specified)
inactive | C=CCCCCCCCO[C@H]1[C@H](O)[C@@H](CO)OC(O)[C@@H]1O (stereo partly specified)
inactive | CCCCCCCCCCO[C@H]1[C@H](O)[C@@H](CO)OC(O)[C@@H]1O (stereo partly specified)
inactive | C=CCCCCCCCOCCO[C@H]1[C@H](O)[C@@H](CO)OC(O)[C@@H]1O (stereo partly specified)

What follows are compounds tested against T2, Hexose transporter 1 (Plasmodium falciparum, UniProt O97467) (assay: Inhibition of D-glucose uptake mediated by PfHT expressed in Xenopus oocytes). Conditions: oocyte.
T2 sequence (O97467 whole entry): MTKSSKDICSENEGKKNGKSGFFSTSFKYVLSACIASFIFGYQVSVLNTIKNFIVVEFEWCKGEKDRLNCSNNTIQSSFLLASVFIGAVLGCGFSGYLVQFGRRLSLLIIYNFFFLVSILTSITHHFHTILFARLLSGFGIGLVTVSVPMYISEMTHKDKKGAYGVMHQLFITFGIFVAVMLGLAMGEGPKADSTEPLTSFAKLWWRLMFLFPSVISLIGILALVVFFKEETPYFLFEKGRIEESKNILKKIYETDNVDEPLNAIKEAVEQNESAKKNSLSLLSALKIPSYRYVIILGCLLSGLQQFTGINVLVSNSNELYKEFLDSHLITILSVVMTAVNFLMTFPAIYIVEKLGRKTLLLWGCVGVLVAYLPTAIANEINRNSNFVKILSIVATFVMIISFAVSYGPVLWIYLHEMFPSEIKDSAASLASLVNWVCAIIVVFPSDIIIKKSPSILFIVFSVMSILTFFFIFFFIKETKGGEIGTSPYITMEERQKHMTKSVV
Assay type: functional, cell-based, Oocyte
Outline: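 Oocyte-expressed PfHT assay; values are means of three experiments with standard error of the mean, or two individual experiments where marked.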

Ki | Compound
Not Active | C=CCOCCOCCO[C@H]1[C@H](O)[C@@H](CO)OC(O)[C@@H]1O (stereo partly specified)
Not Active | O=C(NCCCO[C@H]1[C@H](O)[C@@H](CO)OC(O)[C@@H]1O)C(F)(F)C(F)(F)C(F)(F)C(F)(F)C(F)(F)C(F)(F)F (stereo partly specified)

Same assay, conditions: read-out: Ki

Compound | Ki
CCCCc1ccc(CCCCCO[C@H]2[C@H](O)[C@@H](CO)OC(O)[C@@H]2O)cc1 (stereo partly specified) | 81 µM
OC[C@H]1OC(O)[C@H](O)[C@@H](OCCCC(F)(F)C(F)(F)C(F)(F)C(F)(F)C(F)(F)C(F)(F)F)[C@@H]1O (stereo partly specified) | > 500 µM
OC[C@H]1OC(O)[C@H](O)[C@@H](OCCCCCCCCc2ccccc2)[C@@H]1O (stereo partly specified) | 148 µM
COC(=O)CCCCCCC#CCCCCCCCO[C@H]1[C@H](O)[C@@H](CO)OC(O)[C@@H]1O (stereo partly specified) | > 500 µM
CCCCCCCCCCCCO[C@H]1[C@H](O)[C@@H](CO)OC(O)[C@@H]1O (stereo partly specified) | 30 µM
CCCCCCCCCCCCCCO[C@H]1[C@H](O)[C@@H](CO)OC(O)[C@@H]1O (stereo partly specified) | > 500 µM
C=CCCCCCCCCCCCCCO[C@H]1[C@H](O)[C@@H](CO)OC(O)[C@@H]1O (stereo partly specified) | 37 µM
OC[C@H]1OC(O)[C@H](O)[C@@H](OCCCCCCCC(F)(F)C(F)(F)C(F)(F)C(F)(F)C(F)(F)C(F)(F)F)[C@@H]1O (stereo partly specified) | 130 µM
OC[C@H]1OC(O)[C@H](O)[C@@H](OCCCCCc2ccccc2)[C@@H]1O (stereo partly specified) | 64 µM
CCCCCCCCCCCO[C@H]1[C@H](O)[C@@H](CO)OC(O)[C@@H]1O (stereo partly specified) | 23 µM
CCCCCCCCCCCCCCCCCCO[C@H]1[C@H](O)[C@@H](CO)OC(O)[C@@H]1O (stereo partly specified) | > 500 µM
CCCCCCCC/C=C/CCCCCCO[C@H]1[C@H](O)[C@@H](CO)OC(O)[C@@H]1O (stereo partly specified) | > 500 µM

The next lines start with the values.

Ki | Compound
> 500 µM | C=CCOCCCCCCCO[C@H]1[C@H](O)[C@@H](CO)OC(O)[C@@H]1O (stereo partly specified)
36 µM | C=CCCCCCCCCCCO[C@H]1[C@H](O)[C@@H](CO)OC(O)[C@@H]1O (stereo partly specified)
< 500 µM | CCCCCCCO[C@H]1[C@H](O)[C@@H](CO)OC(O)[C@@H]1O (stereo partly specified)
32 µM | CCCCCCCCCO[C@H]1[C@H](O)[C@@H](CO)OC(O)[C@@H]1O (stereo partly specified)
30 µM | CCCCCCCCO[C@H]1[C@H](O)[C@@H](CO)OC(O)[C@@H]1O (stereo partly specified)
53 µM | C=CCCCCCCCCCO[C@H]1[C@H](O)[C@@H](CO)OC(O)[C@@H]1O (stereo partly specified)
> 500 µM | C=CCOCCO[C@H]1[C@H](O)[C@@H](CO)OC(O)[C@@H]1O (stereo partly specified)
49 µM | C=CCCCCCCCCO[C@H]1[C@H](O)[C@@H](CO)OC(O)[C@@H]1O (stereo partly specified)
41 µM | C=CCCCCCCCO[C@H]1[C@H](O)[C@@H](CO)OC(O)[C@@H]1O (stereo partly specified)
19 µM | CCCCCCCCCCO[C@H]1[C@H](O)[C@@H](CO)OC(O)[C@@H]1O (stereo partly specified)
590 µM | C=CCCCCCCCOCCO[C@H]1[C@H](O)[C@@H](CO)OC(O)[C@@H]1O (stereo partly specified)

From ChEMBL document CHEMBL1138994, “Probing structure/affinity relationships for the Plasmodium falciparum hexose transporter with glucose derivatives” (Bioorg Med Chem Lett, 2006)
